Where a name gives a salt, the structure may show the parent alone. Active and inactive are the calls of the source. The rule behind the calls is not given here.

The record followed here is ChEMBL document CHEMBL2321684, “Novel hybrids of optically active ring-opened 3-n-butylphthalide derivative and isosorbide as potential anti-ischemic stroke agents” (J Med Chem, 2013).

Test [1] can be described thus: Antiplatelet aggregation activity in rabbit platelets assessed as inhibition of arachidonic acid-induced platelet aggregation incubated for 5 mins prior to arachidonic acid-challenge measured within 5 mins by Born's turbidimetric analysis. The format is functional, cell-based. The note with it: Oryctolagus cuniculus. In a few lines: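 Rabbit citrated PRP was adjusted to 400−450 × 10⁹ platelets/L and preincubated for 5 min at 37 °C with vehicle DMSO or compound at 0.1−1.6 mM (at least five concentrations). Aggregation was induced with arachidonic acid (0.33 mM, per the methods text). Maximum aggregation rate was recorded over 5 min by Born's turbidimetry, and IC₅₀ was derived from inhibition versus vehicle (mean ± SD).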

Test [2] is described as follows: Antiplatelet aggregation activity in rabbit platelets assessed as inhibition of ADP-induced platelet aggregation incubated for 5 mins prior to ADP-challenge measured within 5 mins by Born's turbidimetric analysis. As to conditions: Oryctolagus cuniculus. The format is functional, cell-based.
A short description of test [3]: Antiplatelet aggregation activity in rabbit platelets assessed as inhibition of ADP-induced platelet aggregation at 1 mM incubated for 5 mins prior to ADP-challenge measured within 5 mins by Born's turbidimetric analysis relative to control. The format is functional. As to conditions: Oryctolagus cuniculus. In a few lines: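 Rabbit carotid blood was citrated (3.8%, 9:1). PRP was adjusted with PPP to 400−450 × 10⁹ platelets/L. PRP was preincubated with compound or DMSO for 5 min at 37 °C, then aggregation was induced with ADP at 10 μM. Maximum aggregation rate was recorded over 5 min using Born's turbidimetry. Inhibition % was calculated versus vehicle; n = 6, mean ± SD.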

The subject of a further test is Mus musculus. Description: Antithrombotic activity in Swiss ICR mouse assessed as inhibition of collagen/adrenaline-induced acute systemic vascular thromboembolism at 160 mg/kg, po administered for 7 days prior to collagen/adrenaline-challenge measured up to 15 mins relative to control. The format is functional, organism-based. Also on record: dose 160 mg/kg. In a few lines: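 Male Swiss ICR mice (30−35 g), n = 15 per group, dosed by gavage daily for 7 days in DMSO vehicle. Two hours after the last dose, mice received collagen (0.21 mg/kg) plus adrenaline (44.5 μg/kg) iv. Survival was monitored for 15 min and reported as % surviving.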

In general, IC50 refers to the concentration at which inhibition is half-maximal. `CCCC[C@@H](OC(=O)CN1CCN(CCO)CC1)c1ccccc1C(=O)O[C@H]1CO[C@H]2[C@@H]1OC[C@H]2OC(=O)c1ccccc1[C@@H](CCCC)OC(=O)CN1CCN(CCO)CC1`: the IC50 was 630 µM in test [1] and 750 µM in test [2]. Usually inhibition stands for the drop in the measured response relative to a control, in per cent. `CCCC[C@H](OC(=O)CN1CCN(C)CC1)c1ccccc1C(=O)O[C@H]1CO[C@H]2[C@@H]1OC[C@H]2O[N+](=O)[O-]`: in test [3], the inhibition at 1000 µM was determined as 6.94%. For `CCCC[C@@H](OC(C)=O)c1ccccc1C(=O)O[C@H]1CO[C@H]2[C@@H]1OC[C@H]2OC(=O)c1ccccc1[C@@H](CCCC)OC(C)=O`, the IC50 in test [1] amounted to 570 µM; in test [2], 710 µM. With `CCCC[C@H](OC(C)=O)c1ccccc1C(=O)O[C@H]1CO[C@H]2[C@@H]1OC[C@H]2OC(=O)c1ccccc1[C@H](CCCC)OC(C)=O`, the IC50 in test [1] came to 210 µM; in test [2], 330 µM.

As to `CCCC[C@@H](OC(=O)CN1CCOCC1)c1ccccc1C(=O)O[C@H]1CO[C@H]2[C@@H]1OC[C@H]2OC(=O)c1ccccc1[C@@H](CCCC)OC(=O)CN1CCOCC1`, the IC50 in test [1] was 800 µM; in test [2] it was 940 µM.

For `CCCC[C@@H](OC(=O)CN1CCN(C)CC1)c1ccccc1C(=O)O[C@H]1CO[C@H]2[C@@H]1OC[C@H]2OC(=O)c1ccccc1[C@@H](CCCC)OC(=O)CN1CCN(C)CC1`, the 50% inhibitory concentration (IC50) amounted to 270 µM in test [1] and 360 µM in test [2]. As for `CCCC[C@H](OC(=O)CN1CCN(CCO)CC1)c1ccccc1C(=O)O[C@H]1CO[C@H]2[C@@H]1OC[C@H]2OC(=O)c1ccccc1[C@H](CCCC)OC(=O)CN1CCN(CCO)CC1`, the IC50 in test [1] was 360 µM; in test [2], 490 µM.

Turning to `CCCC[C@H](OC(=O)CN1CCOCC1)c1ccccc1C(=O)O[C@H]1CO[C@H]2[C@@H]1OC[C@H]2OC(=O)c1ccccc1[C@H](CCCC)OC(=O)CN1CCOCC1`, the results for the IC50 in test [1] and in test [2] were 320 µM and 450 µM, respectively. With `CCCC[C@H](OC(=O)CN1CCN(C)CC1)c1ccccc1C(=O)O[C@H]1CO[C@H]2[C@@H]1OC[C@H]2O`, the inhibition at 1000 µM in test [3] was determined as 6.94%. In the case of `Clc1ccccc1CN1CCc2sccc2C1` [TICLOPIDINE HYDROCHLORIDE], the IC50 in test [2] turned out to be 360 µM. As for `CC(=O)Oc1ccccc1C(=O)O` [ASPIRIN], the outcome in the test on Mus musculus was Active. Moreover, the IC50 in test [1] was 140 µM.

For the compound `CCCC[C@H](OC(=O)CN1CCN(C)CC1)c1ccccc1C(=O)O[C@@H]1CO[C@H]2[C@@H]1OC[C@@H]2O[N+](=O)[O-]`, the inhibition at 1000 µM in test [3] is 6.94%. Same read-out and setting: with `CCCC[C@H](OC(=O)CN1CCN(C)CC1)c1ccccc1C(=O)O` the figure was 6.94%. Take `CCCC[C@@H](OC(=O)CN1CCCC1)c1ccccc1C(=O)O[C@H]1CO[C@H]2[C@@H]1OC[C@H]2OC(=O)c1ccccc1[C@@H](CCCC)OC(=O)CN1CCCC1`: the results for the IC50 in test [1] and in test [2] were 910 µM and 1000 µM, respectively. Turning to `O[C@@H]1CO[C@H]2[C@@H]1OC[C@@H]2O` [ISOSORBIDE], in test [3], the inhibition at 1000 µM worked out at 6.94%. Further, the IC50 in test [1] amounted to 1680 µM; in test [2] it was 1350 µM. Turning to `CCCC[C@H](OC(=O)CN1CCCC1)c1ccccc1C(=O)O[C@H]1CO[C@H]2[C@@H]1OC[C@H]2OC(=O)c1ccccc1[C@H](CCCC)OC(=O)CN1CCCC1`, the IC50 was 640 µM in test [1] and 800 µM in test [2]. `CCCC[C@H](OC(=O)CN1CCN(C)CC1)c1ccccc1C(=O)O[C@@H]1CO[C@H]2[C@@H]1OC[C@@H]2O`: the inhibition at 1000 µM in test [3] came to 6.94%.
